This is an account of results in ChEMBL document CHEMBL4706613, “Novel 3-substituted coumarins as selective human carbonic anhydrase IX and XII inhibitors: Synthesis, biological and molecular dynamics analysis” (Eur J Med Chem, 2021).

Experiment [1] concerns the target Carbonic anhydrase 12 (Homo sapiens, UniProt O43570). Description: Inhibition of human CA12 preincubated for 6 hrs by phenol red dye based stopped flow CO2 hydration assay.
Experiment [2] has as its target T1, Carbonic anhydrase 9 (Homo sapiens, UniProt Q16790). Description: Inhibition of human CA9 preincubated for 6 hrs by phenol red dye based stopped flow CO2 hydration assay. The procedure, abridged: (§1)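 Ki values are the mean of three separate assays, with errors within ±5–10% of the reported values. Coumarin derivatives were incubated with the enzyme for 6 h before measurement.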

Experiment [3] addresses T2, Carbonic anhydrase 2 (Homo sapiens, UniProt P00918). Description: Inhibition of human CA2 preincubated for 6 hrs by phenol red dye based stopped flow CO2 hydration assay. The procedure, abridged:
as §1

Experiment [4] addresses T3, Carbonic anhydrase 1 (Homo sapiens, UniProt P00915). Description: Inhibition of human CA1 preincubated for 6 hrs by phenol red dye based stopped flow CO2 hydration assay. The procedure, abridged:
as §1

Experiment [5] concerns the target T1, Carbonic anhydrase 9. Description: Inhibition of human CA9 preincubated for 15 mins by phenol red dye based stopped flow CO2 hydration assay.
The target of experiment [6] is T3, Carbonic anhydrase 1. Briefly: Inhibition of human CA1 preincubated for 15 mins by phenol red dye based stopped flow CO2 hydration assay.
Experiment [7] deals with T2, Carbonic anhydrase 2. Briefly: Inhibition of human CA2 preincubated for 15 mins by phenol red dye based stopped flow CO2 hydration assay.

T3 sequence (P00915 whole entry): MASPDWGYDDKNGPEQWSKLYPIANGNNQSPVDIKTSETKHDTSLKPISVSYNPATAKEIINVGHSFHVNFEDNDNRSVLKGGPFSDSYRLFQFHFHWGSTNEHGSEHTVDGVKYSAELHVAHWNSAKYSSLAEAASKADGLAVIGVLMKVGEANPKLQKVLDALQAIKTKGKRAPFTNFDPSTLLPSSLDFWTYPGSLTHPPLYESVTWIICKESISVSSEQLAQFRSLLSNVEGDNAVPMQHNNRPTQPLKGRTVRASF
Carbonic anhydrase 12, sequence (O43570 whole entry): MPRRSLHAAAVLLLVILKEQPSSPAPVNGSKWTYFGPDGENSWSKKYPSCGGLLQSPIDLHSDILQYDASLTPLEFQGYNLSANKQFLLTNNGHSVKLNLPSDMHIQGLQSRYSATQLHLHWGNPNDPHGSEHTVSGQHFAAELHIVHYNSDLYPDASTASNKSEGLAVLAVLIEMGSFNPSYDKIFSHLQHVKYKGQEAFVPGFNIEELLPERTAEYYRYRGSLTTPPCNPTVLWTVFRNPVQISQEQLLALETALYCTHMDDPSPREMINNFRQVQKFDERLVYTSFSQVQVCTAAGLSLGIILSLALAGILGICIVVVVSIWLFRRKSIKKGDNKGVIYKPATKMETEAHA

As to `O=C(CS(=O)(=O)c1ccccc1)c1cc2ccccc2oc1=O`, the Ki in experiment [1] is 60.1 nM; in experiment [2], 41.4 nM; in experiment [3] it was above 100000 nM; in experiment [4], above 100000 nM.
`C/C(=N\Nc1ccc(S(N)(=O)=O)cc1)c1cc2ccccc2oc1=O`: the Ki in experiment [5] was determined as 43.8 nM.
`C/C(=N\Nc1ccc(S(N)(=O)=O)cc1)c1cc2cc(Br)ccc2oc1=O` gave a Ki in experiment [5] of 24.2 nM.
Take `O=C(N/N=C(\CS(=O)(=O)c1ccccc1)c1cc2ccccc2oc1=O)c1ccccc1`: the Ki in experiment [2] is 16000 nM; in experiment [3], above 100000 nM; in experiment [4] it was above 100000 nM.
In the case of `O=c1oc2ccccc2cc1/C(CS(=O)(=O)c1ccccc1)=N/Nc1ccccc1`, the values for the Ki in experiment [2], in experiment [3] and in experiment [4] were 1500 nM, above 100000 nM and above 100000 nM, respectively.
For the compound `NS(=O)(=O)c1ccc(N/N=C(\CS(=O)(=O)c2ccccc2)c2cc3cc(Br)ccc3oc2=O)cc1`, the Ki was determined as 3460 nM in experiment [6], 276 nM in experiment [7] and 63.6 nM in experiment [5].
In the case of `Cc1ccc(S(=O)(=O)C/C(=N\Nc2ccccc2)c2cc3ccccc3oc2=O)cc1`, the Ki in experiment [2] is 3940 nM; in experiment [3], above 100000 nM; in experiment [4] it was above 100000 nM.
For `Cc1ccc(S(=O)(=O)CC(=O)c2cc3cc(Br)ccc3oc2=O)cc1`, the Ki in experiment [2] was 87.2 nM; in experiment [3], above 100000 nM; in experiment [4] it was above 100000 nM.
As to `C/C(=N\NC(=O)c1ccc(S(N)(=O)=O)cc1)c1cc2ccccc2oc1=O`, the values for the Ki in experiment [6], in experiment [7] and in experiment [5] were 77.6 nM, 26.3 nM and 31.6 nM, respectively.
For `Cc1ccc(S(=O)(=O)C/C(=N\NC(=O)c2ccc(S(N)(=O)=O)cc2)c2cc3ccccc3oc2=O)cc1`, the results for the Ki in experiment [6], in experiment [7] and in experiment [5] were 1350 nM, 365 nM and 42.1 nM, respectively.
`O=c1oc2ccc(Br)cc2cc1/C(CS(=O)(=O)c1ccccc1)=N/Nc1ccccc1`: the Ki in experiment [2] was 4640 nM; in experiment [3], above 100000 nM; in experiment [4] it was above 100000 nM.
`Cc1ccc(S(=O)(=O)C/C(=N\Nc2ccc(S(N)(=O)=O)cc2)c2cc3cc(Br)ccc3oc2=O)cc1`: the Ki in experiment [6] was determined as 3960 nM; in experiment [7] it was 538 nM.
`Cc1ccc(S(=O)(=O)C/C(=N\Nc2ccc(S(N)(=O)=O)cc2)c2cc3ccccc3oc2=O)cc1`: the Ki in experiment [6] is 2600 nM; in experiment [7], 560 nM; in experiment [5], 76 nM.
On to `NS(=O)(=O)c1ccc(C(=O)N/N=C(\CS(=O)(=O)c2ccccc2)c2cc3ccccc3oc2=O)cc1`, for which the Ki in experiment [6] is 1540 nM; in experiment [7], 225 nM; in experiment [5] it was 18.6 nM.
On to `C/C(=N\NC(=O)c1ccc(S(N)(=O)=O)cc1)c1cc2cc(Br)ccc2oc1=O`, for which the results for the Ki in experiment [6], in experiment [7] and in experiment [5] were 92.5 nM, 12.1 nM and 19.8 nM, respectively.
As for `NS(=O)(=O)c1ccc(N/N=C(\CS(=O)(=O)c2ccccc2)c2cc3ccccc3oc2=O)cc1`, the Ki stood at 824 nM in experiment [6], 442 nM in experiment [7] and 89.1 nM in experiment [5].
Turning to `Cc1ccc(S(=O)(=O)C/C(=N\Nc2ccccc2)c2cc3cc(Br)ccc3oc2=O)cc1`, the Ki in experiment [2] was 8110 nM; in experiment [3] it was above 100000 nM; in experiment [4], above 100000 nM.
`O=C(N/N=C(\CS(=O)(=O)c1ccccc1)c1cc2cc(Br)ccc2oc1=O)c1ccccc1`: the Ki in experiment [2] is 8860 nM; in experiment [3], above 100000 nM; in experiment [4], above 100000 nM.
As for `O=C(CS(=O)(=O)c1ccccc1)c1cc2cc(Br)ccc2oc1=O`, the Ki in experiment [2] is 76.6 nM; in experiment [3] it was above 100000 nM; in experiment [4], above 100000 nM.
With `Cc1ccc(S(=O)(=O)CC(=O)c2cc3ccccc3oc2=O)cc1`, the Ki in experiment [2] was 66.3 nM; in experiment [3], above 100000 nM; in experiment [4], above 100000 nM.
